Published values pooled from the literature.
Compare with care: the assays were run in different laboratories.
Effect on: enzyme activity
Action: inhibitor
CHEK2: Serine/threonine-protein kinase Chk2 (CHEK2, Homo sapiens, UniProt O96017)
CHEK2 R145W: Serine/threonine-protein kinase Chk2 (CHEK2, Homo sapiens, UniProt O96017, R145W)

Nc1nc(Nc2ccccc2)sc1C(=O)c1c(F)cccc1F gave a remaining activity of 30% (CHEK2; 10 µM).
For FC(F)c1nc2ccccc2n1-c1nc(N2CCOCC2)nc(N2CCOCC2)n1, the remaining activity was 88% (CHEK2; 10 µM).
With O=C(Nc1cnn(-c2csc(C(=O)NC3COC3)c2)c1)Nc1ccccc1Cl the remaining activity was 97.8% (CHEK2; 5 µM).
For COc1cc(Cl)c(C(=O)N[C@@H](CN[C@H]2CC[C@@H](N)CC2)Cc2ccc(C#N)cc2)cc1-c1ccc(CN[C@H](C)c2ccc(C)cc2)o1, the remaining activity was 98% (CHEK2; 1 µM).
With CC(C)(C)c1nc(-c2cccc(NS(=O)(=O)c3c(F)cccc3F)c2F)c(-c2ccnc(N)n2)s1 the remaining activity was 103% (CHEK2; radiometric; 1 µM).
The remaining activity of CCCOc1ccc(OC)c(F)c1C(=O)c1ccc(C(=O)N[C@@H]2CNC[C@H]2NC(=O)c2ccc3[nH]ncc3c2)cc1 is reported as 21% (CHEK2 R145W; 10 µM).
COc1cc(Nc2cnc(C#N)c(O[C@H](C)CN(C)C)n2)ncc1-c1cnn(C)c1 has a remaining activity of 81% (CHEK2; radiometric; 1 µM).
Cc1ccc(C(=O)Nc2ccc(CN3CCN(C)CC3)c(C(F)(F)F)c2)cc1C#Cc1cnc2cccnn12 gave a remaining activity of 98% (CHEK2; 23.5 nM).
Cc1cnc(NC2CCOCC2)nc1-n1cnc(C(=O)NC(CN)c2cc(F)cc(Cl)c2)c1 (centres unmarked) gave a remaining activity of 75% (CHEK2; radiometric; 1 µM).
For CC(C)(O)[C@H]1CC[C@H](Nc2ccc3ncc(-c4cccc(C(F)(F)F)c4)n3n2)CC1, the remaining activity was 97.4% (CHEK2; 1 µM).
For Cc1ccc(NC(=O)c2ccc(C)c(C(F)(F)F)c2)cc1C#Cc1nn(C2CCC(O)CC2)c2ncnc(N)c12 (centres unmarked), the remaining activity was 102% (CHEK2 R145W; 10 µM).
